Drawing on paper PMC11376197 (Chemical Science, 2024), this text covers IC50 for one compound.

As usually defined, the IC50 is the concentration that inhibits the measured activity by half.

Common to all, as to assay: Cell viability assay
Assay [1] concerns A2780 (cisplatin-sensitive ovarian cancer cells). It is filed as cell-based, human. The note with it: read-out: IC50 A2780; 96 h of incubation. A digest of the protocol:
(§1)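 Cell lines were exposed to test compounds for 96 h, with cisplatin as a reference. Complexes came from DMSO stocks and cisplatin from water stocks. Antiproliferative activity is expressed as IC50.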

The subject of assay [2] is OVCAR-3 (high-grade serous ovarian cancer cells). It is filed as cell-based, human. The following applies: read-out: IC50 OVCAR-3; 96 h of incubation. A digest of the protocol: as §1
Assay [3] concerns HCT116 (colon cancer cells). It is filed as cell-based, human. The following applies: read-out: IC50 HCT116; 96 h of incubation. The method, boiled down:
as §1

Assay [4] concerns MRC-5 (non-cancerous lung fibroblasts). It is filed as cell-based. The following applies: read-out: IC50 MRC-5; 96 h of incubation. A digest of the protocol:
as §1

As to `N.N.[Cl][Pt][Cl]` [Cisplatin], the half-inhibitory concentration (IC50) in assay [1] was 600 ± 200 nM; in assay [2], 3100 ± 200 nM; in assay [3], 7900 ± 800 nM; in assay [4] it was 2000 ± 1000 nM.
